Bioassay records deposited in PubChem BioAssay by Johns Hopkins Ion Channel Center.
TRPC6 activator: activates the mouse TRPC6 cation channel | B-score at 10 µM | HEK293-TRPC6 membrane potential dye fluorescence; stronger effect = higher value | AID 2550 | 0.13% of 310,000 active | Q61143;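 active = B-score of the integrated fluorescence ratio above library mean plus 3 SD, and starting fluorescence ratio within library mean plus 5 SD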;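 also: higher score means more depolarization so channel activation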
TRPC6 inh: blocks the mouse TRPC6 cation channel; Q61143; HEK293-TRPC6, membrane potential dye, ACh-evoked depolarization; stronger effect = lower value; B-score at 10 µM; 1.1% of 310,000 active; AID 2553;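 active = B-score under library mean minus 3 SD, initial fluorescence not abnormally high, positive integrated signal ratio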;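 also: B-score derived from integrated fluorescence ratio over the kinetic read; more negative B-score means stronger inhibition of depolarization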
TRPC4 potent: TRPC4 (mouse) allosteric potentiation; Q9QUQ5; HEK293 TRPC4beta/mu-opioid, DAMGO EC20, Fluo-4 Ca2+ flux; stronger effect = higher value; B-score at 10 µM; 0.42% of 310,000 active; AID 2227;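 active = B-score of calcium response area above 5 SD of library B-scores, with initial fluorescence ratio within 5 SD of library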;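 also: B-score of integrated fluorescence ratio over time as area under calcium response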
Target sequence (Q9QUQ5 whole entry, looked up): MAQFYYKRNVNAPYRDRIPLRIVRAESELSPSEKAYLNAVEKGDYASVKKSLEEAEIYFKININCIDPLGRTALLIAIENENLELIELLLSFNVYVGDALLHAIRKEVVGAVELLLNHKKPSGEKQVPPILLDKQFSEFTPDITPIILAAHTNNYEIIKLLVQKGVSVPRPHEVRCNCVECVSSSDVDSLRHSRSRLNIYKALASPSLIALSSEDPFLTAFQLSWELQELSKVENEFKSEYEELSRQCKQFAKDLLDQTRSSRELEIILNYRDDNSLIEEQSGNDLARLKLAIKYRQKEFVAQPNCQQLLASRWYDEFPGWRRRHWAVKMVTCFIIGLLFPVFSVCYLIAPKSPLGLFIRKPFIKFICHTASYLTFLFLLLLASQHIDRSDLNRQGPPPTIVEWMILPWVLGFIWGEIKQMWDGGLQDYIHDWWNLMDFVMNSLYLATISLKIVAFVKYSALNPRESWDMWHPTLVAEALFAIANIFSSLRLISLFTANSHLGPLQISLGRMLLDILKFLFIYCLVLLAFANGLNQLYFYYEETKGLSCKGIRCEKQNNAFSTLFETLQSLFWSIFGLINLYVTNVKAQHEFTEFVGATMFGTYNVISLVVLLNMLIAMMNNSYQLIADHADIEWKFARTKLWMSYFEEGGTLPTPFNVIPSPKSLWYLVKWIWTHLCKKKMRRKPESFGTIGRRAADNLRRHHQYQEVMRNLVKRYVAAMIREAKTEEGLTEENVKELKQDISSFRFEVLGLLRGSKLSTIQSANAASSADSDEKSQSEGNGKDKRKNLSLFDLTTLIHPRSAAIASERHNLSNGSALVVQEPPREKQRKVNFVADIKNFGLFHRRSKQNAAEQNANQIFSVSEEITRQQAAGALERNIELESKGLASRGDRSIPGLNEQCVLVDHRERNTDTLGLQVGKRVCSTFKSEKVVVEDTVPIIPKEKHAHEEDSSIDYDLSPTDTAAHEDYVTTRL
TRPC4 inh: TRPC4 (mouse) channel inhibition; HEK293 TRPC4beta/mu-opioid, DAMGO-evoked Fluo4 calcium flux; stronger effect = lower value; B-score at 10 µM; 0.39% of 300,000 active;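 active = B-score over 3 SD under the library average, no early fluorescence shift, positive overall ratio signal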
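Material: HEK293 cells with stable TRPC4beta plus mu-opioid receptor expression; probe or stimulus: DAMGO in two steps, submaximal then maximal; technique: Fluo4 calcium fluorescence by kinetic imaging, 5 s 1 Hz baseline; measure: integrated fluorescence ratio relative to baseline, converted to per-well B score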
TRPC4 act: TRPC4 (mouse) channel activation. Q9QUQ5. HEK293 TRPC4beta/mu-opioid, Fluo4 calcium fluorescence; stronger effect = higher value. B-score at 10 µM. 0.49% of 310,000 active. AID 2237;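 active = B-score above 5 SD of library B-scores, and initial fluorescence ratio not above library mean plus 5 SD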;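 also: positive B-score marks a calcium rise read as TRPC4 activation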
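Assay system: HEK293 stable line with TRPC4beta plus mu-opioid receptor; schedule: 45 min room-temperature Fluo4 loading, 110 s read; technique: kinetic Fluo4 calcium fluorescence; evaluation: integrated baseline-normalised fluorescence ratio, converted to per-well B score; controls: buffer (low) and maximal DAMGO (high)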
TRPC4 spec 2: mouse TRPC4 off-target activity of TRPC6 inhibitors, second screen; inhibition, % at 10 µM; HEK293 TRPC4/MOR, membrane potential dye fluorescence; channel activated by saturating DAMGO dose; shares compounds with TRPC6 inh; 42% of 920 active;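 active = compounds whose fluorescence signal differed from control wells by over 3 SD, either direction, in both duplicate plates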
TRPC4 spec: selectivity of TRPC6 inhibitors: effect on mouse TRPC4 | 61% of 920 active | shares compounds with TRPC6 inh | activity change, negative = inhibition, % at 10 µM | AID 2777 | HEK293 TRPC4/mu-opioid, membrane potential fluorescence;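 active = rise or fall in signal beyond 3 SD of buffer-only wells in both replicate plates, either sign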;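 also: integrated kinetic ratio of fluorescence range over baseline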
HEK293 MPD ctr 2: second check of TRPC6 inhibitor effects in parental HEK293 cells; shares compounds with TRPC6 inh; signal change vs control, % at 10 µM; AID 2779; parental HEK293 membrane potential dye fluorescence; maximal acetylcholine challenge after compound addition; 31% of 920 active;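 active = membrane potential signal moving either way by over 3 SD of the maximum-effect control, in both duplicate plates, meaning non-specific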
HEK293 MPD ctr: checks TRPC6 inhibitor effects in parental HEK293 cells | shares compounds with TRPC6 inh | parental HEK293 membrane potential dye fluorescence | membrane potential signal change, % at 10 µM | 60% of 920 active | AID 2780;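 active = membrane potential signal shifting up or down by more than 3 SD of buffer-only wells, on both duplicate plates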
TRPC6 inh conf: mouse TRPC6 inhibitor confirmation. shares compounds with TRPC6 inh. HEK293-TRPC6, membrane potential dye, ACh-evoked depolarization. inhibition, % at 10 µM. 43% of 3,300 active;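 active = fluorescence ratio falls more than 5 SD below the full-stimulation control mean, in both duplicate runs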;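 also: integrated fluorescence ratio of peak minus minimum over baseline after agonist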
TRPC6 act confirm: confirmation of mouse TRPC6 activators; activation, % at 10 µM; 11% of 2,800 active; HEK293-TRPC6 membrane potential dye fluorescence, FDSS; shares compounds with TRPC6 inh;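 active = ratio signal rise beyond 5 SD above unstimulated control wells' mean, seen in both duplicate runs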;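 also: plate controls were buffer EC0 wells for no effect and acetylcholine ECmax response for full effect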
An asterisk follows results filed as active; i = inactive. Shown are actives, neighbours in structure and some others; about 2.3% of the full set was active somewhere.

SMILES	TRPC6 activator	TRPC6 inh	TRPC4 potent	TRPC4 inh	TRPC4 act	others
O=C1C=CC(=O)N1c1ccc(Sc2ccc([N+](=O)[O-])cc2)cc1	i	i	i	i	i
N#Cc1nc(/C=C/c2ccccc2)oc1NCCCN1CCOCC1	i	-7.1*	i	i	i	TRPC4 spec 2=i;TRPC4 spec=i;HEK293 MPD ctr 2=i;HEK293 MPD ctr=i;TRPC6 inh conf=i;TRPC6 act confirm=i
Cc1cc(C)cc(NCc2cc3c(cc2[N+](=O)[O-])OCO3)c1	i	i	i	i	i
CCn1c(C)cc(/C=C2/SC(=S)NC2=O)c1C	i	i	i	i	i
COc1ccc2c(C)cc(N3CCN(Cc4ccccc4)CC3)nc2c1	i	i	i	i	i
O=C(NCCC1=CCCCC1)C1CCN(S(=O)(=O)c2ccccc2C(F)(F)F)CC1	i	i	i	i	i
C[N+]1(CCOC(=O)C2(c3ccccc3)CCCC2)CCCCC1	i	-11*	i	i	i	TRPC4 spec 2=i;TRPC4 spec=i;HEK293 MPD ctr 2=-16%*;HEK293 MPD ctr=i;TRPC6 inh conf=78%*;TRPC6 act confirm=i
CCc1ccc(N2CC(C)Cn3c2nc2c3c(=O)[nH]c(=O)n2C)cc1 (stereo not given)	i	i	i	i	i
COc1ccc(N2CCc3c(C)nc4c(OC)cccc4c32)cc1	i	-8*	i	i	i	TRPC4 spec 2=52%*;TRPC4 spec=-24%*;HEK293 MPD ctr 2=i;HEK293 MPD ctr=-320%*;TRPC6 inh conf=58%*;TRPC6 act confirm=i
Cc1cnccc1CNC(=O)C1CCC(=O)N(Cc2ccc(Cl)cc2)C1 (stereo not given)	i	i	i	i	i
CCCCOc1ccc(CN(CCO)CCO)cc1[N+](=O)[O-]	i	i	i	i	i
COc1ccc(N2C(=O)CSC2c2ccc3c(c2)OCO3)cc1 (stereo not given)	i	-7.5*	i	i	i	TRPC4 spec 2=i;TRPC4 spec=i;HEK293 MPD ctr 2=i;HEK293 MPD ctr=i;TRPC6 inh conf=i;TRPC6 act confirm=i
CCOc1ccc(S(=O)(=O)Nc2cccc(C(=O)NCC(c3ccccc3)N(C)C)c2)cc1 (stereo not given)	i	i	i	i	198*
C/C(=N/OC(=O)c1c(-c2c(Cl)cccc2Cl)noc1C)c1cnccn1	i	-8.1*	i	i	i	TRPC4 spec 2=i;TRPC4 spec=i;HEK293 MPD ctr 2=27%*;HEK293 MPD ctr=i;TRPC6 inh conf=69%*;TRPC6 act confirm=i
C[N+](C)(C)CCOC(=O)C1(c2ccccc2)CCCC1	i	-8.5*	i	i	i	TRPC4 spec 2=i;TRPC4 spec=i;HEK293 MPD ctr 2=1.0%*;HEK293 MPD ctr=i;TRPC6 inh conf=69%*;TRPC6 act confirm=i
CCc1ccc(N(C(=O)c2snc(C(N)=O)c2N)C(C(=O)NC2CCCC2)c2ccco2)cc1 (stereo not given)	i	i	i	i	i
CCC(C)(C)NC(=O)C(c1ccc(F)cc1)N(CCOC)C(=O)CCC(=O)Nc1nccs1 (stereo not given)	i	i	i	i	i
CCOC(=O)C1(CC2CC2)CCN(Cc2cc(Cl)c(O)c(OC)c2)CC1	i	i	i	-9*	i
c1ccc(-n2cccc2CNC2CCCCC2)cc1	i	-6.9*	i	i	i	TRPC4 spec 2=i;TRPC4 spec=i;HEK293 MPD ctr 2=i;HEK293 MPD ctr=i;TRPC6 inh conf=i
N#Cc1cc(Sc2ccccn2)c([N+](=O)[O-])cc1C#N	i	-8.3*	i	i	i	TRPC4 spec 2=i;TRPC4 spec=-21%*;HEK293 MPD ctr 2=-78%*;HEK293 MPD ctr=-320%*;TRPC6 inh conf=75%*;TRPC6 act confirm=i
O=C(c1ccc(Cl)c(S(=O)(=O)Nc2ccc(F)cc2)c1)N1CCN(c2ccccn2)CC1	i	-10*	i	i	i	TRPC4 spec 2=i;TRPC4 spec=9.5%*;HEK293 MPD ctr 2=i;HEK293 MPD ctr=4.3%*;TRPC6 inh conf=i;TRPC6 act confirm=i
COc1cc(N/C(N)=N/c2nc(C)cc(C)n2)c(OC)cc1Cl	i	-8.2*	i	i	i	TRPC4 spec 2=i;TRPC4 spec=-11%*;HEK293 MPD ctr 2=i;HEK293 MPD ctr=-170%*;TRPC6 inh conf=90%*;TRPC6 act confirm=i
COc1cccc(C(=O)Oc2c(Br)cc(Br)cc2/C=N/NC(=O)c2cc(C)[nH]n2)c1	i	i	i	i	i
CC1CN(C(=S)NC(=O)C2CCCCC2)CC(C)O1 (stereo not given)	i	i	i	i	i
O=C(NCCN1CCOCC1)c1cnn2c(-c3ccccc3)cc(-c3ccccc3)nc12	i	-7.5*	i	i	i	TRPC4 spec 2=i;TRPC4 spec=i;HEK293 MPD ctr 2=i;HEK293 MPD ctr=-130%*;TRPC6 inh conf=i;TRPC6 act confirm=i
SMILES	TRPC6 activator	TRPC6 inh	TRPC4 potent	TRPC4 inh	TRPC4 act	others
COc1ccc(CC(=O)Nc2ccccc2Oc2ccccc2)cc1	i	i	i	-6*	i
Cc1ccc2nc3c(c(N)c2c1)CCN3c1ccccc1	i	i	i	i	i
Cc1ccc(-c2nc(NCCN(C)C)c3ccccc3n2)cc1	i	i	i	i	i
CN1CCC(OC(c2ccccc2)c2ccccc2)CC1	i	-6.6*	i	i	i	TRPC4 spec 2=i;TRPC4 spec=8.7%*;HEK293 MPD ctr 2=-5.0%*;HEK293 MPD ctr=11%*;TRPC6 inh conf=66%*
Cc1ccc(C)c(OCCn2ccnc2)c1	i	i	i	i	i
CC(C)c1ccc(NC2CCCN(C(=O)c3cnc4ccccn4c3=O)C2)cc1 (stereo not given)	i	-7*	i	i	i	TRPC4 spec 2=i;TRPC4 spec=i;HEK293 MPD ctr 2=i;HEK293 MPD ctr=i;TRPC6 inh conf=i;TRPC6 act confirm=i
CCOc1c(OC)ccc2c3c(c(=O)oc12)CCCC3	i	i	i	i	i
Oc1ccccc1CNc1cccc2cccnc12	i	i	i	i	i
NS(=O)(=O)c1ccc(NC(=O)COc2cccc3ccccc23)cc1	i	i	i	i	i
Cc1c(N(C)C)nc2ccccc2c1N	i	-10*	i	i	i	TRPC4 spec 2=44%*;TRPC4 spec=-18%*;HEK293 MPD ctr 2=i;HEK293 MPD ctr=-312%*;TRPC6 inh conf=i;TRPC6 act confirm=i
O=C(NC1CCCC1)c1cc2ccccc2o1	i	i	20*	i	i
CC1CN(CC(=O)Nc2nc3ccccc3s2)CC(C)O1 (stereo not given)	i	i	i	i	i
Cc1cccc(NS(=O)(=O)c2c(C)[nH]c(C)c2C(=O)N2CCCC2)c1	i	i	i	i	i
